The values that follow come from ChEMBL document CHEMBL1158902, “Polyprenylated benzophenones from Garcinia assigu and their potential cancer chemopreventive activities” (J Nat Prod, 2003).

A value given as a limit tells only on which side of the number the result lay.

The nature of data set [1]: Cytotoxicity against human Raji cells assessed as cell viability at 16 nmol after 48 hrs by trypan blue assay. It counts as cell-based. As to conditions: read-out: Activity. The procedure, abridged: (§1)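 Raji cells grown to 10^6 cells/mL, pelleted, and resuspended in RPMI 1640 with 10% FCS. Medium held 4 mM n-butyric acid, 32 pmol TPA (20 ng/mL, in DMSO) and test compound in DMSO. Incubated 48 h at 37 °C. Cell number and viability counted by hemocytometer with Trypan Blue; at least 60% survival required for a valid result.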

For data set [2], the system named is Radical scavenging activity. As to the kind of experiment: Antioxidant activity assessed as DPPH radical scavenging activity. It counts as functional. The procedure, abridged:
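Test compound in ethanol mixed with 2 mL of 0.1 mM DPPH solution; held 30 min at room temperature, then absorbance at 520 nm read. EC50 estimated by probit transformation; IC50 as mean ± SD of five replicates.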

In data set [3] the test system is Raji. Kind of data set: Inhibition of TPA-induced EBV-early antigen activation in human Raji cells at 32 nmol after 48 hrs relative to TPA. Type of data set: cell-based. Set-up: scale not given: the % may be the effect or the level left. Conditions: human gammaherpesvirus 4. The procedure, abridged: (§2)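 Raji cells at 10^6 cells/mL were resuspended in RPMI 1640 with 10% FCS. Induction used 4 mM n-butyric acid plus 32 pmol TPA (20 ng/mL), with test compound added in DMSO. After 48 h at 37 °C, EA-positive cells were scored blind, at least 500 cells per assay. Activation is expressed as % of TPA-only control (100%) ± SD.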

Data set [4] concerns Raji. Kind of data set: Inhibition of TPA-induced EBV-early antigen activation in human Raji cells at 3.2 nmol after 48 hrs relative to TPA. Type of data set: cell-based. Set-up: scale not given: the % may be the effect or the level left. As to conditions: human gammaherpesvirus 4. The procedure, abridged: as §2
The nature of data set [5]: Cytotoxicity against human Raji cells assessed as cell viability at 3.2 nmol after 48 hrs by trypan blue assay. Conditions: read-out: Activity. Type of data set: cell-based. The procedure, abridged:
as §1

The nature of data set [6]: Cytotoxicity against human Raji cells assessed as cell viability at 32 nmol after 48 hrs by trypan blue assay. Conditions: read-out: Activity. It counts as cell-based. The procedure, abridged: as §1
The test system of data set [7] is Raji. As to the kind of experiment: Inhibition of TPA-induced EBV-early antigen activation in human Raji cells at 16 nmol after 48 hrs relative to TPA. Type of data set: cell-based. Set-up: scale not given: the % may be the effect or the level left. Conditions: human gammaherpesvirus 4. The procedure, abridged:
as §2

The nature of data set [8]: Cytotoxicity against human Raji cells assessed as cell viability at 0.32 nmol after 48 hrs by trypan blue assay. Type of data set: cell-based. As to conditions: read-out: Activity. The procedure, abridged:
as §1

Data set [9] relates to Raji. As to the kind of experiment: Inhibition of TPA-induced EBV-early antigen activation in human Raji cells at 0.32 nmol after 48 hrs relative to TPA. Type of data set: cell-based. Set-up: scale not given: the % may be the effect or the level left. Conditions: human gammaherpesvirus 4. The procedure, abridged:
as §2

By IC50 is commonly meant the concentration needed to halve the response being measured. `COc1cc(C(=O)C2=C3OC(C)(C)[C@@H](CC=C(C)C)C[C@@]34C[C@@H](CC=C(C)C)C(C)(C)[C@@](CC=C(C)C)(C2=O)C4=O)ccc1O`: the viability at 48 h, 16 nmol in [1] was above 80%. Besides, the IC50 in [2] was above 100 µM. Also, the Activity stood at 18.5% in data set [3], 89% in data set [4], 60.1% in data set [7] and 100% in [9]. Further, the viability at 48 h, 3.2 nmol in data set [5] is above 80%. For the same compound, the viability at 48 h, 32 nmol in [6] worked out at 60%. The viability at 48 h, 0.32 nmol in data set [8] was above 80%.

On to `C=C(C)[C@@H](CC=C(C)C)C[C@@]12C[C@@H](CC=C(C)C)C(C)(C)[C@@](CC=C(C)C)(C(=O)C(C(=O)c3ccc(O)c(OC)c3)=C1O)C2=O`, for which, in [1], the viability at 48 h, 16 nmol was above 80%. The IC50 in data set [2] was above 100 µM. In addition, the Activity in data set [3] was 19.7%; in data set [4], 88.1%; in data set [7], 54.9%; in [9] it was 100%. For the same compound, the viability at 48 h, 3.2 nmol in [5] was above 80%. Moreover, the viability at 48 h, 32 nmol in data set [6] turned out to be 60%. Also, the viability at 48 h, 0.32 nmol in data set [8] was above 80%.

With `CC(C)=CC[C@H]1C[C@@]23C[C@@H](CC=C(C)C)C(C)(C)[C@@](CC=C(C)C)(C(=O)C(C(=O)c4ccc(O)c(O)c4)=C2OC1(C)C)C3=O` [CAMBOGIN], the viability at 48 h, 16 nmol in data set [1] is above 80%. Further, in [2], the IC50 came to 13.3 µM. Besides, the Activity in data set [3] turned out to be 17.7%; in data set [4], 87.1%; in data set [7] it was 56%; in data set [9] it was 100%. For the same compound, the viability at 48 h, 3.2 nmol in data set [5] is above 80%. Besides, the viability at 48 h, 32 nmol in [6] stood at 60%. The viability at 48 h, 0.32 nmol in [8] was above 80%.

Consider `CC(C)=CC[C@@H]1C[C@@]2(CC=C(C)C)C(=O)[C@](CC=C(C)C)(C(=O)C(C(=O)c3ccccc3)=C2O)C1(C)C` [CLUSIANONE], for which, in data set [1], the viability at 48 h, 16 nmol was above 80%. In data set [2], the IC50 is above 100 µM. In addition, the Activity worked out at 17.4% in [3], 87.7% in data set [4], 53.7% in data set [7] and 100% in [9]. Moreover, in data set [5], the viability at 48 h, 3.2 nmol is above 80%. The viability at 48 h, 32 nmol in [6] is 60%. In [8], the viability at 48 h, 0.32 nmol was above 80%.

For `CC1(C)[C@@H](O)CC[C@]2(C)[C@H]3C(=O)C=C4[C@@H]5C[C@@](C)(C(=O)O)CC[C@]5(C)CC[C@@]4(C)[C@]3(C)CC[C@@H]12` [ENOXOLONE], the viability at 48 h, 16 nmol in [1] was above 80%. The Activity in data set [3] was found to be 15.6%; in data set [4], 100%; in [7], 54.3%; in data set [9], 100%. Also, in data set [5], the viability at 48 h, 3.2 nmol was above 80%. Besides, the viability at 48 h, 32 nmol in [6] is above 80%.

Regarding `C=C(C)[C@@H](CC=C(C)C)C[C@@]12C[C@@H](CC=C(C)C)C(C)(C)[C@@](CC=C(C)C)(C(=O)C(C(=O)c3ccc(O)c(O)c3)=C1O)C2=O` [GARCINOL], the viability at 48 h, 16 nmol in data set [1] is above 80%. For the same compound, the IC50 in data set [2] is 10.2 µM. In addition, the Activity in data set [3] worked out at 14.4%; in [4], 84.9%; in data set [7] it was 47%; in data set [9] it was 100%. For the same compound, the viability at 48 h, 3.2 nmol in data set [5] was above 80%. Moreover, the viability at 48 h, 32 nmol in data set [6] worked out at 60%. Further, the viability at 48 h, 0.32 nmol in data set [8] is above 80%.

As to `O=C(c1ccc(O)c(O)c1)c1c(O)cc(O)cc1O` [MACLURIN], in [1], the viability at 48 h, 16 nmol was above 80%. Also, the Activity in [3] is 0%; in [4], 80.2%; in data set [7], 52.7%; in data set [9], 94.3%. Besides, the viability at 48 h, 3.2 nmol in data set [5] was above 80%. For the same compound, the viability at 48 h, 32 nmol in data set [6] was 70%. In addition, in data set [8], the viability at 48 h, 0.32 nmol was above 80%.

With VITAMIN E, the half-inhibitory concentration (IC50) in data set [2] worked out at 22.8 µM.
